Activity calls are given as the source filed them. No cut-off for these calls is given here.
Tests used:
[1] = target: Cannabinoid receptor 2 (Homo sapiens, UniProt P34972); experiment: Displacement of [3H]-CP55940 from human CB2 receptor expressed in HEK-293-EBNA cell membranes after 90 mins by scintillation counting
How it was run: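 Competitive radioligand binding with [3H]CP55940 on membranes of HEK-293-EBNA cells transfected with human CB1 or CB2 receptor. Ki derived from IC50 by the Cheng-Prusoff equation. Mean ± SEM of two to four independent experiments, each run in triplicate.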

[2] = target: T1, Cannabinoid receptor 1 (Homo sapiens, UniProt P21554); experiment: Displacement of [3H]-CP55940 from human CB1 receptor expressed in HEK-293-EBNA cell membranes after 90 mins by scintillation counting
[3] = target: T1, Cannabinoid receptor 1; experiment: Binding affinity to CB1 receptor
How it was run: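 Radioligand competition binding on membranes of HEK-293-EBNA cells transfected with human CB1 receptor, displacing [3H]CP55940. Ki obtained from IC50 by the Cheng-Prusoff equation. Two to four independent experiments, each run in triplicate; mean ± SEM reported.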

[4] = target: T1, Cannabinoid receptor 1; experiment: Binding affinity at CB1 receptor expressed in mouse HT22 cells at 1 uM incubated for 1 hr using strepavidin-Alexa Fluor 488 staining based by fluorescence microscopy; assay type: cell-based; settings: HT-22
How it was run: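 HT-22 mouse hippocampal cells transiently transfected with CB1 were incubated with the biotinylated probe at 1 μM for 1 h. Excess probe was removed and bound probe detected with streptavidin-Alexa Fluor 488. Nuclei were stained with Hoechst 33258 and imaged by fluorescence microscopy. Nontransfected cells, or an excess of HU210, served as specificity controls.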

[5] = target: T1, Cannabinoid receptor 1; experiment: Binding affinity at CB1 receptor expressed in mouse HT22 cells at 1 uM incubated for 1 hr using antiCB1-antibody based fluorescence microscopy; assay type: cell-based; settings: HT-22
How it was run: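 Transfected HT-22 cells were treated in sequence with the probe (1 μM, 1 h), streptavidin-Alexa 488, anti-CB1 antibody and an anti-rabbit Alexa 633 conjugate. Co-labelling was imaged by fluorescence microscopy in the red channel and as a merge.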

T1 sequence (P21554 whole entry): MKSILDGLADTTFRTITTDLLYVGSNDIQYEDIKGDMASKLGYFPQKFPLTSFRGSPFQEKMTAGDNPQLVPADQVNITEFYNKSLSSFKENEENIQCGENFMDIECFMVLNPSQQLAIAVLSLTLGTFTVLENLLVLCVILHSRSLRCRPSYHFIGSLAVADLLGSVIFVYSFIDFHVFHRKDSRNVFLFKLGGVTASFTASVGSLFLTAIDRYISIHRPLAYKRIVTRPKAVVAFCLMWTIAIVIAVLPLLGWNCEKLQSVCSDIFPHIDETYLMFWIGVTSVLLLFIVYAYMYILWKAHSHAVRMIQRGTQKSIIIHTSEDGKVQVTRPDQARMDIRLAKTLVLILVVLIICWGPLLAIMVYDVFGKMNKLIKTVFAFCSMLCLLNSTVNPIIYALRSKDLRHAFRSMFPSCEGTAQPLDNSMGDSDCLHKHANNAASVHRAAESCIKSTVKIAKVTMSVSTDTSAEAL
Sequence of Cannabinoid receptor 2 (P34972 whole entry): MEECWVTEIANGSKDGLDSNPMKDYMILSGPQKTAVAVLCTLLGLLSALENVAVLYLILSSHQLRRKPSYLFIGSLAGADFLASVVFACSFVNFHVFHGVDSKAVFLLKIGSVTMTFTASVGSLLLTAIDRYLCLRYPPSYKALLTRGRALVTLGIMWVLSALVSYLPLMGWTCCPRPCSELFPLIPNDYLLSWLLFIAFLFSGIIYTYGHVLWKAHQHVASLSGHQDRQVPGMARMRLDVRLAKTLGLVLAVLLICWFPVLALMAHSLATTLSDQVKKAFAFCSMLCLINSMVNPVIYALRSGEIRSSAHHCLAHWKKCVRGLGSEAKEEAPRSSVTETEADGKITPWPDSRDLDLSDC

Row | SMILES | Ki [1] | Ki [2] | Ki [3] | Activity [4] | Activity [5]
1 | CCCCC/C=C\C/C=C\C/C=C\C/C=C\CCCC(=O)OC(CO)CO [2-ARACHIDONOYLGLYCEROL] | 1300 nM |  |  |  | 
2 | O=C(CCCC[C@@H]1SC[C@@H]2NC(=O)N[C@@H]21)NCCCCCC(=O)OCCCC/C=C\C/C=C\C/C=C\C/C=C\CCCC(=O)NC1CC1 | > 2000 nM | > 2000 nM |  |  | 
3 | C[C@H](CO)NC(=O)CCC/C=C\C/C=C\C/C=C\C/C=C\CCCCOC(=O)CCCCCNC(=O)CCCC[C@@H]1SC[C@@H]2NC(=O)N[C@@H]21 | > 2000 nM | 2000 nM |  |  | 
4 | CCCCCCC(C)(C)c1cc(O)c2c(c1)OC(C)(C)[C@@H]1CC=C(CO)C[C@@H]21 |  |  | 0.06 nM |  | 
5 | C#CCCCC(=O)OC[C@@H](C)NC(=O)CCC/C=C\C/C=C\C/C=C\C/C=C\CCCCC | > 2000 nM | 2000 nM |  |  | 
6 | CCCCC/C=C\C/C=C\C/C=C\C/C=C\CCCCOC(CO)CO | > 1000 nM | 25 nM |  |  | 
7 | C#CCCCC(=O)OCC(CO)OCCCC/C=C\C/C=C\C/C=C\C/C=C\CCCCC (stereo not drawn) | 84.9 nM | 84.7 nM |  |  | 
8 | Cc1cc(-c2cc(C(=O)NC3C4(C)CCC(C4)C3(C)C)nn2Cc2ccc(CNCCCCCCN)cc2)ccc1Cl (stereo not drawn) | 260 nM |  |  |  | 
9 | C#CCCCC(=O)N[C@@H](Cc1ccc(C(=O)c2ccccc2)cc1)C(=O)OC[C@@H](C)NC(=O)CCC/C=C\C/C=C\C/C=C\C/C=C\CCCCC | > 2000 nM | 2000 nM |  |  | 
10 | CCCCC/C=C\C/C=C\C/C=C\C/C=C\CCCC(=O)N[C@H](C)COC(=O)CCCCCNC(=O)CCCC[C@@H]1SC[C@@H]2NC(=O)N[C@@H]21 | > 2000 nM | 2000 nM |  |  | 
11 | CCCCC/C=C\C/C=C\C/C=C\C/C=C\CCCC(=O)OC(CO)COC(=O)CCCCCNC(=O)CCCC[C@@H]1SC[C@@H]2NC(=O)N[C@@H]21 (stereo partly drawn) | 379 nM | > 5000 nM |  |  | 
12 | CCCCC/C=C\C/C=C\C/C=C\C/C=C\CCCCOC(CO)COC(=O)CCCCCNC(=O)CCCC[C@@H]1SC[C@@H]2NC(=O)N[C@@H]21 (stereo partly drawn) | 450 nM | 221 nM |  | Active | Active

— ChEMBL document CHEMBL1799969, “Development of endocannabinoid-based chemical probes for the study of cannabinoid receptors” (J Med Chem, 2011)
